Experimental data taken from ChEMBL document CHEMBL1156171, “N-aryltriazole ribonucleosides with potent antiproliferative activity against drug-resistant pancreatic cancer” (2010).
Activity calls are given as the source filed them. The rule behind the calls is not given here.

Key:
Capan-2 = experiment: Antiproliferative activity against human Capan2 cells assessed as cell viability at 50 uM after 48 hrs by MTT assay; type: functional; conditions: Capan-2, 48 h, read-out: Activity
Outline: (§1)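 Cells exposed to 50 µM compound (fresh medium) for 48 h at 37 °C, 5% CO2; untreated control. Viable cells counted by MTT colorimetric assay. Documented for MiaPaCa-2: DMEM + 10% FBS, 15,000 cells/well, overnight attachment before treatment.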

PC-3 = experiment: Antiproliferative activity against human PC3 cells assessed as cell viability at 50 uM after 48 hrs by MTT assay; type: functional; conditions: PC-3, 48 h, read-out: Activity; outline: as §1
MIA PaCa-2 [1] = experiment: Antiproliferative activity against human MIAPaCa2 cells assessed as cell viability at 50 uM after 48 hrs by MTT assay; type: functional; conditions: MIA PaCa-2, 48 h, read-out: Activity; outline: as §1
MIA PaCa-2 [2] = experiment: Antiproliferative activity against human MIAPaCa2 cells assessed as cell viability after 48 hrs by MTT assay; type: functional, cell-based
Outline: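 MiaPaCa-2 cells in DMEM + 10% FBS, plated at 15,000 cells/well and attached overnight. Medium then replaced with fresh medium holding compound over a dose range; 37 °C, 5% CO2, 48 h. Viable cells determined by MTT colorimetric assay relative to untreated control.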

MIA PaCa-2 [3] = experiment: Induction of apoptosis in human MIAPaCa2 cells assessed as increase in caspase 3/7 activation at 50 uM after 24 hrs by luminescence assay; type: functional, cell-based
Outline: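 MiaPaCa-2 cells plated at 15,000 cells/well and treated 24 h later with 50 µM compound for 24 h. Caspase-Glo 3/7 reagent added; DEVD-containing luminogenic substrate cleavage read as luminescence after 1 h at room temperature. Untreated cells as control.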

MIA PaCa-2 [4] = experiment: Induction of apoptosis in human MIAPaCa2 cells assessed as increase in sub-G1/G0 cell fraction at 50 uM after 48 hrs using propidium iodide staining by FACS analysis; type: functional, cell-based
Outline: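 MiaPaCa-2 cells plated at 10^6 per dish, grown overnight, then given fresh medium with 50 µM compound for 48 h; untreated negative control. Cells trypsinized, PBS-washed, fixed overnight in cold 70% ethanol at 4 °C, RNase-treated, propidium iodide stained, and sub-G1/G0 fraction read by flow cytometry. Triplicate samples.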

## NC(=O)c1nc(Nc2ccc(F)cc2)nn1[C@@H]1O[C@H](CO)[C@@H](O)[C@H]1O
Capan-2
  viability at 50 µM: 62.9%
PC-3
  viability at 50 µM: 67%
MIA PaCa-2 [1]
  viability at 50 µM: 68.1%

## COC(=O)c1nc(Nc2ccccc2)nn1[C@@H]1O[C@H](COC(C)=O)[C@@H](OC(C)=O)[C@H]1OC(C)=O
Capan-2
  viability at 50 µM: 96.2%
PC-3
  viability at 50 µM: 91%
MIA PaCa-2 [1]
  viability at 50 µM: 138%

## COC(=O)c1nc(Nc2ccc(C)cc2)nn1[C@@H]1O[C@H](COC(C)=O)[C@@H](OC(C)=O)[C@H]1OC(C)=O
MIA PaCa-2 [2]
  Activity: Dose-dependent effect
MIA PaCa-2 [3]
  Activity: Active
Capan-2
  viability at 50 µM: 47.1%
PC-3
  viability at 50 µM: 68.6%
MIA PaCa-2 [4]
  Activity: Active
MIA PaCa-2 [1]
  viability at 50 µM: 58.6%

## COC(=O)c1nc(Nc2ccc(OC)cc2)nn1[C@@H]1O[C@H](COC(C)=O)[C@@H](OC(C)=O)[C@H]1OC(C)=O
Capan-2
  viability at 50 µM: 72%
PC-3
  viability at 50 µM: 85.6%
MIA PaCa-2 [1]
  viability at 50 µM: 96.4%

## CCCc1ccc(Nc2nc(C(N)=O)n([C@@H]3O[C@H](CO)[C@@H](O)[C@H]3O)n2)cc1
Capan-2
  viability at 50 µM: 71.5%
PC-3
  viability at 50 µM: 90.3%
MIA PaCa-2 [1]
  viability at 50 µM: 103%

## NC(=O)c1nc(Nc2ccccc2)nn1[C@@H]1O[C@H](CO)[C@@H](O)[C@H]1O
Capan-2
  viability at 50 µM: 46.6%
PC-3
  viability at 50 µM: 73.9%
MIA PaCa-2 [1]
  viability at 50 µM: 68%

## COc1ccc(Nc2nc(C(N)=O)n([C@@H]3O[C@H](CO)[C@@H](O)[C@H]3O)n2)cc1
Capan-2
  viability at 50 µM: 126%
PC-3
  viability at 50 µM: 102%
MIA PaCa-2 [1]
  viability at 50 µM: 126%

## CC(=O)O[C@H]1C(=O)[C@@]2(C)[C@H]([C@H](OC(=O)c3ccccc3)[C@]3(O)C[C@H](OC(=O)[C@H](O)[C@@H](NC(=O)c4ccccc4)c4ccccc4)C(C)=C1C3(C)C)[C@]1(OC(C)=O)CO[C@@H]1C[C@@H]2O [PACLITAXEL]
PC-3
  viability at 50 µM: 41.3%

## NC(=O)c1nc(Nc2cccc(Cl)c2)nn1[C@@H]1O[C@H](CO)[C@@H](O)[C@H]1O
Capan-2
  viability at 50 µM: 66.2%
PC-3
  viability at 50 µM: 77.4%
MIA PaCa-2 [1]
  viability at 50 µM: 88.7%

## COC(=O)c1nc(Nc2ccc(C(F)(F)F)cc2)nn1[C@@H]1O[C@H](COC(C)=O)[C@@H](OC(C)=O)[C@H]1OC(C)=O
Capan-2
  viability at 50 µM: 64.4%
PC-3
  viability at 50 µM: 88.4%
MIA PaCa-2 [1]
  viability at 50 µM: 98.6%

## NC(=O)c1nc(Nc2ccc(Cl)cc2)nn1[C@@H]1O[C@H](CO)[C@@H](O)[C@H]1O
Capan-2
  viability at 50 µM: 72.8%
PC-3
  viability at 50 µM: 70.2%
MIA PaCa-2 [1]
  viability at 50 µM: 95.9%

## COC(=O)c1nc(Nc2ccc(Cl)cc2)nn1[C@@H]1O[C@H](COC(C)=O)[C@@H](OC(C)=O)[C@H]1OC(C)=O
MIA PaCa-2 [2]
  Activity: Dose-dependent effect
MIA PaCa-2 [3]
  Activity: Active
Capan-2
  viability at 50 µM: 59.6%
PC-3
  viability at 50 µM: 60.2%
MIA PaCa-2 [4]
  Activity: Active
MIA PaCa-2 [1]
  viability at 50 µM: 43.8%

## COC(=O)c1nc(Nc2cccc(C)c2)nn1[C@@H]1O[C@H](COC(C)=O)[C@@H](OC(C)=O)[C@H]1OC(C)=O
Capan-2
  viability at 50 µM: 84.9%
PC-3
  viability at 50 µM: 94.2%
MIA PaCa-2 [1]
  viability at 50 µM: 99.9%

## CCc1ccc(Nc2nc(C(=O)OC)n([C@@H]3O[C@H](COC(C)=O)[C@@H](OC(C)=O)[C@H]3OC(C)=O)n2)cc1
Capan-2
  viability at 50 µM: 90%
PC-3
  viability at 50 µM: 96.1%
MIA PaCa-2 [1]
  viability at 50 µM: 99%

## Cc1cccc(Nc2nc(C(N)=O)n([C@@H]3O[C@H](CO)[C@@H](O)[C@H]3O)n2)c1
Capan-2
  viability at 50 µM: 76.3%
PC-3
  viability at 50 µM: 96.2%
MIA PaCa-2 [1]
  viability at 50 µM: 100%

## COC(=O)c1nc(Nc2ccc(SC)cc2)nn1[C@@H]1O[C@H](COC(C)=O)[C@@H](OC(C)=O)[C@H]1OC(C)=O
Capan-2
  viability at 50 µM: 88.1%
PC-3
  viability at 50 µM: 106%
MIA PaCa-2 [1]
  viability at 50 µM: 85.4%

## COC(=O)c1nc(Nc2ccc(F)cc2)nn1[C@@H]1O[C@H](COC(C)=O)[C@@H](OC(C)=O)[C@H]1OC(C)=O
Capan-2
  viability at 50 µM: 79.8%
PC-3
  viability at 50 µM: 84.7%
MIA PaCa-2 [1]
  viability at 50 µM: 80.2%

## Nc1ccn([C@@H]2O[C@H](CO)[C@@H](O)C2(F)F)c(=O)n1 [GEMCITABINE]
Capan-2
  viability at 50 µM: 32.7%
MIA PaCa-2 [1]
  viability at 50 µM: 70.4%

## CCCc1ccc(Nc2nc(C(=O)OC)n([C@@H]3O[C@H](COC(C)=O)[C@@H](OC(C)=O)[C@H]3OC(C)=O)n2)cc1
Capan-2
  viability at 50 µM: 95.9%
PC-3
  viability at 50 µM: 90.2%
MIA PaCa-2 [1]
  viability at 50 µM: 103%

## CSc1ccc(Nc2nc(C(N)=O)n([C@@H]3O[C@H](CO)[C@@H](O)[C@H]3O)n2)cc1
Capan-2
  viability at 50 µM: 71.1%
PC-3
  viability at 50 µM: 92.1%
MIA PaCa-2 [1]
  viability at 50 µM: 98.6%

## CCc1ccc(Nc2nc(C(N)=O)n([C@@H]3O[C@H](CO)[C@@H](O)[C@H]3O)n2)cc1
Capan-2
  viability at 50 µM: 66%
PC-3
  viability at 50 µM: 91.4%
MIA PaCa-2 [1]
  viability at 50 µM: 99.8%

## NC(=O)c1nc(Nc2ccc(C(F)(F)F)cc2)nn1[C@@H]1O[C@H](CO)[C@@H](O)[C@H]1O
Capan-2
  viability at 50 µM: 122%
PC-3
  viability at 50 µM: 89.4%
MIA PaCa-2 [1]
  viability at 50 µM: 100%

## COC(=O)c1nc(Nc2cccc(Cl)c2)nn1[C@@H]1O[C@H](COC(C)=O)[C@@H](OC(C)=O)[C@H]1OC(C)=O
Capan-2
  viability at 50 µM: 65.8%
PC-3
  viability at 50 µM: 69.8%
MIA PaCa-2 [1]
  viability at 50 µM: 72.4%

## Cc1ccc(Nc2nc(C(N)=O)n([C@@H]3O[C@H](CO)[C@@H](O)[C@H]3O)n2)cc1
Capan-2
  viability at 50 µM: 63.9%
PC-3
  viability at 50 µM: 108%
MIA PaCa-2 [1]
  viability at 50 µM: 85.6%
